How the values were obtained:
[1] = target: Dual specificity mitogen-activated protein kinase kinase 4 (Mus musculus) (UniProt P47809); assay: Residual activity at mouse MKK4 at 10 uM in presence of 10 uM ATP relative to control
Method in brief: (§1)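 Single-concentration counter-screen across a panel of 80 Ser/Thr and Tyr protein kinases. Compound was tested at 10 µM with ATP at 10 µM. Activity remaining in each kinase is expressed relative to control.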

[2] = target: cAMP-dependent protein kinase (PKA) (Homo sapiens) (UniProt P22694+P17612+P22612); assay: Residual activity at human PKA at 10 uM in presence of 10 uM ATP relative to control; format: protein assay; method in brief: as §1
[3] = target: Protein kinase C gamma type (Homo sapiens) (UniProt P05129); assay: Residual activity at human PKCgamma at 10 uM in presence of 10 uM ATP relative to control; method in brief: as §1
[4] = target: Protein kinase C delta type (Homo sapiens) (UniProt Q05655); assay: Residual activity at human PKCdelta at 10 uM in presence of 10 uM ATP relative to control; method in brief: as §1
[5] = target: Tyrosine-protein kinase Fes/Fps (Homo sapiens) (UniProt P07332); assay: Residual activity at human Fes at 10 uM in presence of 10 uM ATP relative to control
Method in brief: (§2)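 Panel of Ser/Thr and Tyr protein kinases, each tested with 10 µM compound in the presence of 10 µM ATP; activity expressed relative to control.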

[6] = target: Mitogen-activated protein kinase 9 (Homo sapiens) (UniProt P45984); assay: Residual activity at human JNK2-alpha-2 at 10 uM in presence of 10 uM ATP relative to control; method in brief: as §1
[7] = target: MAP kinase-activated protein kinase 2 (Homo sapiens) (UniProt P49137); assay: Residual activity at human MAPKAPK2 at 10 uM in presence of 10 uM ATP relative to control; method in brief: as §1
[8] = target: Rho-associated protein kinase 2 (Homo sapiens) (UniProt O75116); assay: Residual activity at human ROCK2 at 10 uM in presence of 10 uM ATP relative to control; method in brief: as §1
[9] = target: Mitogen-activated protein kinase 12 (Homo sapiens) (UniProt P53778); assay: Residual activity at human SAPK3 at 10 uM in presence of 10 uM ATP relative to control; method in brief: as §1
[10] = target: BDNF/NT-3 growth factors receptor (Homo sapiens) (UniProt Q16620); assay: Residual activity at human TrkB at 10 uM in presence of 10 uM ATP relative to control; method in brief: as §1
[11] = target: Dual specificity mitogen-activated protein kinase kinase 7 (Homo sapiens, UniProt O14733); assay: Inhibition of human MKK7beta
THP-1 = assay: Inhibition of MCP1-induced PKB/Akt phosphorylation in THP1 cells; format: functional, cell-based; settings: Homo sapiens
Method in brief: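 THP-1 monocytes starved 3 h in serum-free medium and pretreated with inhibitor or DMSO (15 min in methods; 20 min in figure legend). Stimulated with 100 nM MCP-1/CCL2 for 30 s, or with 50 ng/mL CSF-1 for 5 min. Phospho-Ser-473 and total Akt detected by Western blot and quantified.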

Mus musculus = assay: Reduction of neutrophil recruitment in mouse at 10 mg/kg, po; format: functional; parameters: scale not given: the % may be the effect or the level left
Method in brief: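 Thioglycollate-induced peritonitis in mice. Compound given orally at 10 mg/kg; peritoneal neutrophil recruitment measured 4 h after thioglycollate injection, reported as percent reduction.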

[12] = target: Phosphatidylinositol 4,5-bisphosphate 3-kinase catalytic subunit alpha isoform (Homo sapiens, UniProt P42336); assay: Inhibition of human PI3Kalpha
[13] = target: Tyrosine-protein kinase receptor UFO (Homo sapiens) (UniProt P30530); assay: Residual activity at human Axl at 10 uM in presence of 10 uM ATP relative to control; method in brief: as §2
Sequence of Tyrosine-protein kinase receptor UFO (Homo sapiens) (P30530 whole entry): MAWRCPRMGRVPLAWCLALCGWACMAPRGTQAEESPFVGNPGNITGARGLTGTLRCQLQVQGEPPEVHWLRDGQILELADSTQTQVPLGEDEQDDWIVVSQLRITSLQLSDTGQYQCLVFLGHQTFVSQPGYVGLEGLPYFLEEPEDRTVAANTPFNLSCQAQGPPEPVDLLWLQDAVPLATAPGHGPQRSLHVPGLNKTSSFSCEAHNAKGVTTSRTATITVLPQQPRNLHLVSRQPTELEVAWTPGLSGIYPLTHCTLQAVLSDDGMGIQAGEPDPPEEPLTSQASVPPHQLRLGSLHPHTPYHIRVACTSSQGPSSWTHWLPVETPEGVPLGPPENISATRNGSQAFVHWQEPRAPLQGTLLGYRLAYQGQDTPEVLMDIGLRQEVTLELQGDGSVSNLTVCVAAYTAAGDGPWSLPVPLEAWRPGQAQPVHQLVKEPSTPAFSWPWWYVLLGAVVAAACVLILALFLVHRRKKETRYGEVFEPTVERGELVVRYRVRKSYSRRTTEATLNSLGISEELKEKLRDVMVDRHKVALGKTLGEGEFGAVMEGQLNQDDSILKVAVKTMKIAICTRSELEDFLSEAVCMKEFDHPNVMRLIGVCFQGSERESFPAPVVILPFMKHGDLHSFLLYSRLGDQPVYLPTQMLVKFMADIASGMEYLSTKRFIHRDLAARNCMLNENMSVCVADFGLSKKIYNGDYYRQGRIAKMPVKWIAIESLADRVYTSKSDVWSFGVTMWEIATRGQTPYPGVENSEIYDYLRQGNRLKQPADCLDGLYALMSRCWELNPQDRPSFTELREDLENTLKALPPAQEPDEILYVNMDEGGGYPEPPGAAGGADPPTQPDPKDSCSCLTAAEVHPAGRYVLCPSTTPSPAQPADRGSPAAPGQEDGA

Sequence of Mitogen-activated protein kinase 12 (Homo sapiens) (P53778 whole entry): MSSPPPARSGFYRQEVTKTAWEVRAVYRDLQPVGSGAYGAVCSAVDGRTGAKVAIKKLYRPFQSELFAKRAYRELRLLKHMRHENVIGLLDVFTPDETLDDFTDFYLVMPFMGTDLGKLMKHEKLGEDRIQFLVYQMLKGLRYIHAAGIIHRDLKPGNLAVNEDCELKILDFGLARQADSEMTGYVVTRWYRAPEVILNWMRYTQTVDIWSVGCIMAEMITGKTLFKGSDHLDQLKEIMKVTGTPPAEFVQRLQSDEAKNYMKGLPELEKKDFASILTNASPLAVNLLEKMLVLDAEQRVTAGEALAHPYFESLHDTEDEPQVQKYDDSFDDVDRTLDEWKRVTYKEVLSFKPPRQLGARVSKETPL
Sequence of BDNF/NT-3 growth factors receptor (Homo sapiens) (Q16620 32-822 limits assumed): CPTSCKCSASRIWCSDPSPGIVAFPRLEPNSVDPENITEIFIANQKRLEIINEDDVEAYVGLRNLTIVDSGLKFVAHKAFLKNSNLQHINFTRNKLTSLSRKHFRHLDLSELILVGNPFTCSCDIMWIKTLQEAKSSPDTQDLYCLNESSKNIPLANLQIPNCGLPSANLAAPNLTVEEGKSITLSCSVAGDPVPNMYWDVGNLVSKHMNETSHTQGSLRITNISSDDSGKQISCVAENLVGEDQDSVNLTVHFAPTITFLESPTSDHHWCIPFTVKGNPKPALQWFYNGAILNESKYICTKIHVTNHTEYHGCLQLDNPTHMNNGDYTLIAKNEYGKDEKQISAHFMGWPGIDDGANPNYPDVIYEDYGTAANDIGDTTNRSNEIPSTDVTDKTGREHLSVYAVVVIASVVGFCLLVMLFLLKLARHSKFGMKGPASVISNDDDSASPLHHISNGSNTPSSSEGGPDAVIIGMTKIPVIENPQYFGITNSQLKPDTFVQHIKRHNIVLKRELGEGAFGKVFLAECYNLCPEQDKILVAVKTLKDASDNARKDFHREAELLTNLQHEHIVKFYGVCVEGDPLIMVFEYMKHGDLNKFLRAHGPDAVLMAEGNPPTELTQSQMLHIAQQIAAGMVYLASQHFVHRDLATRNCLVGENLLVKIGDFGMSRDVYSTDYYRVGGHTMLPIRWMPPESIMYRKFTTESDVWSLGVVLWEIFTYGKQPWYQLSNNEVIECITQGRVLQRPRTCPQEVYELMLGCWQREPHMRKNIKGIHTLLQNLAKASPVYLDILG
Sequence of Rho-associated protein kinase 2 (Homo sapiens) (O75116 whole entry, looked up): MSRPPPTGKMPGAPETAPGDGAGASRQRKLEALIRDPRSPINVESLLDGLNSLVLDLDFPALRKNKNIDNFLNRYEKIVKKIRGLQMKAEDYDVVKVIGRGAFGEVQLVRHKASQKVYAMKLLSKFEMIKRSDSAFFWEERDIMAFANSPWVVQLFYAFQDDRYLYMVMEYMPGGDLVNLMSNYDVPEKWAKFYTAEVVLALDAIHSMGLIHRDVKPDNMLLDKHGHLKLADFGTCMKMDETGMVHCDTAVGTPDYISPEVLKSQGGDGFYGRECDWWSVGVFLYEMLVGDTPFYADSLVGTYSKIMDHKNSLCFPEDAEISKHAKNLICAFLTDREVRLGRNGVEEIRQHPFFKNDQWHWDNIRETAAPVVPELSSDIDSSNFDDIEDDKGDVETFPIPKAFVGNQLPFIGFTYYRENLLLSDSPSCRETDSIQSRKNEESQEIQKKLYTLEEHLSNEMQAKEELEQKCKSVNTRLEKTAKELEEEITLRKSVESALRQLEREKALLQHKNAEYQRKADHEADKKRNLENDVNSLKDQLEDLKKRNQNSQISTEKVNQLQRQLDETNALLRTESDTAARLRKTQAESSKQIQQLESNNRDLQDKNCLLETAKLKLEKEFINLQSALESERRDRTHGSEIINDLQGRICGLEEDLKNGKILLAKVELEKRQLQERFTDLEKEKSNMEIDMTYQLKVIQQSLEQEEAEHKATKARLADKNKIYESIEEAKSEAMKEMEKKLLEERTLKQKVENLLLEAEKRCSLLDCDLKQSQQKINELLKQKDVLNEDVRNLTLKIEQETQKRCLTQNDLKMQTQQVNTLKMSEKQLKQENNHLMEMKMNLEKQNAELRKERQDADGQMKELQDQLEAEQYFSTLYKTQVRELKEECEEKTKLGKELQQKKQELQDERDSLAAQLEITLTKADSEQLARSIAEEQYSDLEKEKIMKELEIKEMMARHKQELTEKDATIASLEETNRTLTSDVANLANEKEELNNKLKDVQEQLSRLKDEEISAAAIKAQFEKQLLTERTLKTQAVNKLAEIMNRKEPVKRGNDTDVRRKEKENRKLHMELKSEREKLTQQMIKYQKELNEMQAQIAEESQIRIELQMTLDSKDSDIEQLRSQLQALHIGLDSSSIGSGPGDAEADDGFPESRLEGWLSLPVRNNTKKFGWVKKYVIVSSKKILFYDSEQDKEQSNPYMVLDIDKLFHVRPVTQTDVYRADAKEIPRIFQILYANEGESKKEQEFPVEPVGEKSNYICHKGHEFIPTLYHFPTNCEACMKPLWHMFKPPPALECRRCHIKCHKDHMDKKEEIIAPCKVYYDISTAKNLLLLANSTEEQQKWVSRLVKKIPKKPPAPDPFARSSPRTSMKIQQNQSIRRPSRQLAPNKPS
Sequence of Dual specificity mitogen-activated protein kinase kinase 7 (O14733 whole entry): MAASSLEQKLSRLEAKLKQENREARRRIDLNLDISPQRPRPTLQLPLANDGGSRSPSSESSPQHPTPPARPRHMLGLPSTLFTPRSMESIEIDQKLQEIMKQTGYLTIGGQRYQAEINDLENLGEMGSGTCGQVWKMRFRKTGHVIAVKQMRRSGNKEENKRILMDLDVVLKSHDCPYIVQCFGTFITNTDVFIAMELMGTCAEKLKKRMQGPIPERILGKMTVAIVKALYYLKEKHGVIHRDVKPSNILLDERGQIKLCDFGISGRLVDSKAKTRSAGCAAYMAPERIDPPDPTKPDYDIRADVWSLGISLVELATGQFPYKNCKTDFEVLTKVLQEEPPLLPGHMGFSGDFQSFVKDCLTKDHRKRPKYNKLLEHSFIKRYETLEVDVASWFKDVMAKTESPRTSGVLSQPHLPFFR
Sequence of Mitogen-activated protein kinase 9 (Homo sapiens) (P45984 whole entry, looked up): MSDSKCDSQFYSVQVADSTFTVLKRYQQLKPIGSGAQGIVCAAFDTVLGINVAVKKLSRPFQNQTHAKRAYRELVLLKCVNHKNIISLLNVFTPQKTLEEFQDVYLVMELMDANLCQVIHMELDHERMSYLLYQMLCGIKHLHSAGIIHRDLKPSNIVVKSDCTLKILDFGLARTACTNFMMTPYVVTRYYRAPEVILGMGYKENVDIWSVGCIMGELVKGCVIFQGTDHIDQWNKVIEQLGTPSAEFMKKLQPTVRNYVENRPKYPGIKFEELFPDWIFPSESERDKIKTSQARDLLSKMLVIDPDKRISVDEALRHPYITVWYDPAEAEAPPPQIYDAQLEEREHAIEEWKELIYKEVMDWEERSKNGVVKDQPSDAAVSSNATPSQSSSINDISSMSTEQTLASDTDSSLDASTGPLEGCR

Activity [1]: 85%
Activity [2]: 89%
Activity [3]: 107%
Activity [4]: 109%
Activity [5]: 90%
Activity [6]: 97%
Activity [7]: 117%
Activity [8]: 90%
Activity [9]: 93%
Activity [10]: 98%
IC50 [11]: > 10000 nM
IC50 (THP-1): 400 nM
IC50 [12]: 940 nM
Activity [13]: 74%
SMILES: O=C1NC(=O)/C(=C/c2ccc(-c3ccc(F)cc3O)o2)S1
Activity (Mus musculus): 35%

Source: ChEMBL document CHEMBL1138050, “Furan-2-ylmethylene thiazolidinediones as novel, potent, and selective inhibitors of phosphoinositide 3-kinase gamma” (J Med Chem, 2006)
